The values below come from ChEMBL document CHEMBL1132955 (J Med Chem, 2000).

In experiment [1] the test system is Human alphaherpesvirus 3. Briefly: Evaluated for the anti-VZV activity, the concentration of compounds in uM required to reduce VZV OKA Plaque formation after 5 days in HEL cell cultures compared to untreated controls. It is filed as functional, organism-based. Particulars: Human alphaherpesvirus 3, oka, 120 h. Put shortly: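 Confluent HEL fibroblasts infected with VZV at 20 PFU/well. Residual virus removed after 1-2 h adsorption. Cells then kept in MEM with 2% inactivated FCS, 1% L-glutamine and 0.3% sodium bicarbonate plus serial compound dilutions. OKA and YS strains are TK-competent; 07 and YS-R are TK-deficient.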

The subject of experiment [2] is Human alphaherpesvirus 3. The experiment can be described thus: (§1) cytostatic concentration required to reduce the HEL cell number by 50%. after 5 days in the absence of virus. Particulars: Human alphaherpesvirus 3, t, 120 h. It is filed as functional. A digest of the protocol:
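HEL fibroblasts, grown in MEM with 10% inactivated FCS, 1% L-glutamine and 0.3% sodium bicarbonate, were treated in 96-well cultures with varying compound concentrations for 5 days without virus. Cells were then trypsinized and counted with a Coulter counter. The value is the concentration giving 50% reduction in cell number.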

Experiment [3] relates to Human alphaherpesvirus 3. The experiment can be described thus: Evaluated for the anti-VZV, the concentration of compounds in uM required to reduce VZVTK-07 ( thymidine kinase-deficient strain ) plaque formation after 5 days in HEL cell cultures compared to untreated controls. It is filed as functional, organism-based. The settings on record: Human alphaherpesvirus 3, tk-07, HEL, 120 h.

Experiment [4] has as its system Human alphaherpesvirus 3. The experiment can be described thus: (§2) Minimal cytotoxic concentration, the concentration required to cause a microscopically visible alteration of normal cell morphology. It is filed as functional. The settings on record: Human alphaherpesvirus 3, t.
For experiment [5], the system named is Human alphaherpesvirus 3. The experiment can be described thus: Evaluated for the anti-VZV, the concentration of compounds in uM required to reduce VZVTK-YS-R ( thymidine kinase-deficient strain ) plaque formation after 5 days in HEL cell cultures compared to untreated controls. It is filed as functional, organism-based. The settings on record: Human alphaherpesvirus 3, tkys-r, 120 h.

For experiment [6], the system named is Human alphaherpesvirus 3. Briefly: Evaluated for the anti-VZV activity, the concentration of compounds in uM required to reduce VZV […] plaque formation after 5 days in HEL cell cultures compared to untreated controls. Particulars: Human alphaherpesvirus 3, ys, 120 h. It is filed as functional, organism-based.
In experiment [7] the test system is Human alphaherpesvirus 3. Described as §2. It is filed as functional. Put shortly:
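Uninfected HEL cell cultures exposed to graded compound concentrations. Morphology inspected by microscope. MCC is the lowest concentration producing a visible change in normal cell morphology.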

The subject of experiment [8] is Human alphaherpesvirus 3. The description is as §1. It is filed as functional. The settings on record: Human alphaherpesvirus 3, HEL, 120 h. Put shortly:
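HEL cells in 96-well plates treated with graded compound concentrations without virus for 5 days. Cells then trypsinized and counted with a Coulter counter.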

The subject of experiment [9] is Human alphaherpesvirus 3. The experiment can be described thus: Evaluated for the anti-VZV, the concentration required to reduce VZVTK-YS-R ( thymidine kinase-deficient strain ) plaque formation after 5 days in HEL cell cultures compared to untreated controls. The settings on record: Human alphaherpesvirus 3, ys-r, 120 h. It is filed as functional, organism-based. Put shortly:
(§3)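 Confluent HEL fibroblasts infected with VZV at 20 PFU/well. Residual virus removed after 1-2 h adsorption. Cells then kept in MEM with 2% inactivated FCS, 1% L-glutamine and 0.3% sodium bicarbonate plus serial compound dilutions. […] OKA and YS strains are TK-competent; 07 and YS-R are TK-deficient.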

Experiment [10] has as its system Human alphaherpesvirus 3. The experiment can be described thus: Evaluated for the anti-VZV activity, the concentration required to reduce VZV OKA plaque formation after 5 days in HEL cell cultures compared to untreated controls. It is filed as functional, organism-based. Particulars: Human alphaherpesvirus 3, oka, 120 h. A digest of the protocol: as §3
Experiment [11] has as its system Human alphaherpesvirus 3. Briefly: Evaluated for the anti-VZV activity, the concentration required to reduce VZV YS plaque formation after 5 days in HEL cell cultures compared to untreated controls. It is filed as functional, organism-based. The settings on record: Human alphaherpesvirus 3, ys, 120 h. A digest of the protocol: as §3
In experiment [12] the test system is Human alphaherpesvirus 3. Briefly: Evaluated for the anti-VZV, the concentration required to reduce VZV TK -07 ( thymidine kinase-deficient strain ) plaque formation after 5 days in HEL cell cultures compared to untreated controls. It is filed as functional, organism-based. Particulars: Human alphaherpesvirus 3, tk-07, HEL, 120 h. A digest of the protocol: as §3

Experiment [13] relates to Human alphaherpesvirus 3. Briefly: Evaluated for the anti-VZV activity, the concentration of compounds in uM required to reduce VZV TK-07 (thymidine kinase-deficient strain ) plaque formation after 5 days in HEL cell cultures compared to untreated controls. Particulars: Human alphaherpesvirus 3, tk-07, HEL, 120 h.
For experiment [14], the system named is Human alphaherpesvirus 3. Briefly: Evaluated for the anti-VZV activity, which is the concentration of compounds in uM required to reduce VZV YS plaque formation after 5 days in HEL cell cultures compared to untreated controls. The settings on record: Human alphaherpesvirus 3, ys, 120 h. It is filed as functional, organism-based. A digest of the protocol: as §3

The subject of experiment [15] is Human alphaherpesvirus 3. Briefly: Evaluated for the anti-VZV activity, the concentration of compounds in uM required to reduce VZV OKA plaque formation after 5 days in HEL cell cultures compared to untreated controls. The settings on record: Human alphaherpesvirus 3, oka, 120 h. It is filed as functional, organism-based. Put shortly:
as §3

The subject of experiment [16] is Human alphaherpesvirus 3. Briefly: Evaluated for the anti-VZV, the concentration of compounds in uM required to reduce VZV TK-YS-R ( thymidine kinase-deficient strain ) plaque formation after 5 days in HEL cell cultures compared to untreated controls. It is filed as functional, organism-based. Particulars: Human alphaherpesvirus 3, ys-r, 120 h. A digest of the protocol:
as §3

The EC50 is the concentration needed to bring the measured effect to its halfway point. Low readings indicate higher potency in that assay, high ones lower potency in that assay. As a reminder, the CC50 is the concentration giving 50% cytotoxicity. In the case of `O=c1[nH]c(=O)n([C@H]2C[C@H](O)[C@@H](CO)O2)cc1/C=C/Br` [BRIVUDINE], the EC50 with Human alphaherpesvirus 3 [1] was 0.003 µM; in the experiment with Human alphaherpesvirus 3 [3] it was more than 150 µM; with Human alphaherpesvirus 3 [5], more than 150 µM; with Human alphaherpesvirus 3 [6], 0.003 µM. Moreover, the CC50 with Human alphaherpesvirus 3 [2] is more than 400 µM. For the same compound, the MCC in the experiment on Human alphaherpesvirus 3 [4] is more than 400 µM.
Consider `CCCCCCCCc1ccc(-c2cc3cn([C@H]4C[C@H](O)[C@@H](CO)O4)c(=O)nc3o2)cc1`, for which the EC50 in the experiment with Human alphaherpesvirus 3 [1] was 0.04 µM; in the experiment on Human alphaherpesvirus 3 [3], more than 20 µM; with Human alphaherpesvirus 3 [5], more than 20 µM; in the experiment with Human alphaherpesvirus 3 [6] it was 0.027 µM. Besides, the MCC in the experiment on Human alphaherpesvirus 3 [7] was more than 20 µM. For the same compound, the CC50 in the experiment on Human alphaherpesvirus 3 [8] is more than 200 µM.
In the case of `O=c1nc2oc(-c3ccccc3)cc2cn1[C@H]1C[C@H](O)[C@@H](CO)O1`, the EC50 is 162 µM in the experiment with Human alphaherpesvirus 3 [9], 0.28 µM with Human alphaherpesvirus 3 [10], 0.16 µM in the experiment with Human alphaherpesvirus 3 [11] and more than 200 µM with Human alphaherpesvirus 3 [12]. For the same compound, the MCC in the experiment on Human alphaherpesvirus 3 [7] was more than 200 µM. This compound also registered a CC50 in the experiment with Human alphaherpesvirus 3 [8] of more than 200 µM.
For the compound `Cc1ccc(-c2cc3cn([C@H]4C[C@H](O)[C@@H](CO)O4)c(=O)nc3o2)cc1`, the EC50 with Human alphaherpesvirus 3 [13] is 103 µM; in the experiment with Human alphaherpesvirus 3 [14] it was 0.06 µM; with Human alphaherpesvirus 3 [15], 0.06 µM; with Human alphaherpesvirus 3 [16], more than 200 µM. In the experiment with Human alphaherpesvirus 3 [7], this compound gave an MCC of more than 200 µM. Also, the CC50 in the experiment on Human alphaherpesvirus 3 [8] was more than 200 µM.
Take `Nc1nc2c(ncn2COCCO)c(=O)[nH]1` [ACYCLOVIR]: the MCC in the experiment with Human alphaherpesvirus 3 [7] was more than 200 µM. This compound also displayed a CC50 with Human alphaherpesvirus 3 [8] of more than 200 µM.
Turning to `O=c1nc2oc(-c3ccc(Cl)cc3)cc2cn1[C@H]1C[C@H](O)[C@@H](CO)O1`, the EC50 with Human alphaherpesvirus 3 [1] is 0.1 µM; in the experiment on Human alphaherpesvirus 3 [3], more than 50 µM; in the experiment with Human alphaherpesvirus 3 [5], more than 50 µM; with Human alphaherpesvirus 3 [6] it was 0.1 µM. Moreover, in the experiment on Human alphaherpesvirus 3 [7], the MCC was 200 µM.
Regarding `O=c1nc2oc(-c3ccc(Br)cc3)cc2cn1[C@H]1C[C@H](O)[C@@H](CO)O1`, the EC50 in the experiment on Human alphaherpesvirus 3 [1] is 0.5 µM; in the experiment on Human alphaherpesvirus 3 [3], more than 50 µM; with Human alphaherpesvirus 3 [5] it was more than 50 µM; in the experiment on Human alphaherpesvirus 3 [6] it was 0.5 µM. Also, the MCC with Human alphaherpesvirus 3 [7] was 50 µM.
As for `CCCCCCCCCCc1cc2cn([C@H]3C[C@H](O)[C@@H](CO)O3)c(=O)nc2o1`, the EC50 was 0.015 µM in the experiment on Human alphaherpesvirus 3 [1], more than 50 µM with Human alphaherpesvirus 3 [3], more than 50 µM in the experiment on Human alphaherpesvirus 3 [5] and 0.008 µM with Human alphaherpesvirus 3 [6]. The compound also gave an MCC with Human alphaherpesvirus 3 [7] of more than 50 µM. The compound also displayed a CC50 in the experiment with Human alphaherpesvirus 3 [8] of more than 50 µM.
In the case of `CCCCCCCCc1cc2cn([C@H]3C[C@H](O)[C@@H](CO)O3)c(=O)nc2o1`, the concentration giving a half-maximal response (EC50) in the experiment with Human alphaherpesvirus 3 [15] is 0.008 µM; in the experiment on Human alphaherpesvirus 3 [3], more than 50 µM; in the experiment on Human alphaherpesvirus 3 [5], more than 50 µM; in the experiment with Human alphaherpesvirus 3 [6], 0.024 µM. For the same compound, the MCC with Human alphaherpesvirus 3 [7] was more than 50 µM. In the experiment on Human alphaherpesvirus 3 [8], this compound had a CC50 of more than 50 µM.
On to `CCCCCCCCCc1cc2cn([C@H]3C[C@H](O)[C@@H](CO)O3)c(=O)nc2o1`, for which the EC50 is 0.02 µM in the experiment on Human alphaherpesvirus 3 [1], more than 200 µM with Human alphaherpesvirus 3 [3], more than 200 µM in the experiment with Human alphaherpesvirus 3 [5] and 0.02 µM in the experiment with Human alphaherpesvirus 3 [6]. Further, in the experiment with Human alphaherpesvirus 3 [7], the MCC is more than 200 µM. Moreover, the cytotoxic concentration (CC50) in the experiment on Human alphaherpesvirus 3 [8] was more than 200 µM.
